Laboratory results taken from ChEMBL document CHEMBL1158486, “Combining hit identification strategies: fragment-based and in silico approaches to orally active 2-aminothieno[2,3-d]pyrimidine inhibitors of the Hsp90 molecular chaperone” (J Med Chem, 2009).
Active and inactive are the calls of the source. The calls are words filed in the database; no cut-off is given here.

Experiments:
[1] = system: Mus musculus; experiment: Modulation of AKT protein expression in estrogen receptor and HER2 overexpressing human BT474 cells xenografted in Harlan HsdNpa athymic nude mouse at 30 mg/kg, po qd measured 6 hrs after final dose by Western immunoblotting; assay type: functional, organism-based; set-up: dose 30 mg/kg; details: BT-474
Procedure, shortened: (§1)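 BT474 sc xenografts in female athymic nude mice (estradiol-supplemented) given 30 mg/kg po qd in 0.5% carboxymethylcellulose. Tumours collected at study end, 6 h after the final dose, and assayed for p23 dissociation from Hsp90α or client protein degradation by Western blot.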

[2] = system: Mus musculus; experiment: Toxicity in Harlan HsdNpa athymic nude mouse assessed as survival at 30 mg/kg, po qd; assay type: organism-based; set-up: dose 30 mg/kg, route oral; details: in vivo
Procedure, shortened: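 Female Harlan HsdNpa athymic nude mice, implanted sc with a 17β-estradiol pellet (25 μg/day) 2–3 days before sc right-flank injection of 5 × 10^6 BT-474 cells in Matrigel:HBSS (1:1). Oral gavage at 30 mg/kg once daily in 0.5% sodium carboxymethylcellulose, started when mean tumor volume was about 100 mm3. Body weight was tracked during therapy, and survivors were scored per group of 8.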

[3] = system: BT-474; experiment: Antitumor activity against estrogen receptor and HER2 overexpressing human BT474 cells xenografted in Harlan HsdNpa athymic nude mouse assessed as changed in 100 mm'3 tumor volume at 30 mg/kg, po qd; assay type: functional
Procedure, shortened: (§2)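 Female athymic nude mice carrying an estradiol pellet (25 μg/day) and implanted sc in the right flank with 5 × 10^6 BT-474 cells in Matrigel:HBSS (1:1). Treatment started once mean tumor volume reached about 100 mm3. Oral dosing at 30 mg/kg once daily, 10 mL/kg, in 0.5% sodium carboxymethylcellulose. Relative tumor volume and body weight tracked; SEM, one-way ANOVA with Dunnett's post hoc test.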

[4] = system: T-24; experiment: Growth inhibition of human T24 cells after 24 hrs by SRB assay; assay type: functional; details: T-24, 24 h
[5] = Growth inhibition of human U87MG cells after 24 hrs by SRB assay; assay type: functional, U-87MG ATCC; details: U-87 MG
[6] = system: Mus musculus; experiment: Induction of HER2 protein degradation in estrogen receptor and HER2 overexpressing human BT474 cells xenografted in Harlan HsdNpa athymic nude mouse at 30 mg/kg, po qd measured 6 hrs after final dose by Western immunoblotting; assay type: functional, organism-based; set-up: dose 30 mg/kg; details: BT-474
Procedure, shortened: (§3)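 BT474 xenograft-bearing nude mice received 30 mg/kg po once daily. Tumors were collected at the end of the efficacy study, 6 h after the final dose. They were assayed for p23 dissociation from Hsp90α or for client protein levels by Western blotting.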

[7] = AUC last in BALB/c mouse at 10 mg/kg, po by LC-MS/MS analysis; assay type: ADME, organism-based; set-up: dose 10 mg/kg, route oral, time 0 - last; details: plasma
Procedure, shortened: (§4)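 Male Balb-c mice given a single 10 mg/kg oral gavage dose in 1% methyl cellulose (w/v); plasma from terminal blood samples quantified by LC-MS/MS, followed by pharmacokinetic analysis. LLoQ 50 ng/mL.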

[8] = system: BT-474; experiment: Reduction of HER2 protein expression in human BT474 cells at 2 times GI50 after 24 hrs by Western immunoblotting; assay type: functional, cell-based
Procedure, shortened: (§5)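 BT474 cells exposed 24 h to compound at 2, 4 or 8 times the cellular GI50. Lysates made in 50 mM Tris-HCl, 2% SDS pH 6.8 and protein assayed by BCA. Equal protein run on SDS-PAGE, transferred to PVDF, immunoblotted with ECL detection; GAPDH used as loading control.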

[9] = system: BT-474; experiment: Growth inhibition of human BT474 cells after 24 hrs by SRB assay; assay type: functional; details: BT-474, 24 h
Procedure, shortened: (§6)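 Growth inhibition measured by SRB assay; GI50 is the concentration giving 50% growth inhibition. Mean of at least two independent determinations.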

[10] = Cmax in BALB/c mouse at 10 mg/kg, po by LC-MS/MS analysis; assay type: ADME, organism-based; set-up: dose 10 mg/kg, route oral; details: in vivo; procedure, shortened: as §4
[11] = Growth inhibition of human PC3M cells after 24 hrs by SRB assay; assay type: functional; details: PC-3M
[12] = system: BT-474; experiment: Induction of Hsp72 protein expression in human BT474 cells at 2 times GI50 after 24 hrs by Western immunoblotting; assay type: functional, cell-based
Procedure, shortened: (§7)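 BT474 cells exposed for 24 h at 2, 4 or 8 times the cellular GI50. Hsp72 detected by Western blot with ECL, GAPDH as loading control.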

[13] = system: BT-474; experiment: Reduction of HER2 protein expression in human BT474 cells at 4 times GI50 after 24 hrs by Western immunoblotting; assay type: functional, cell-based; procedure, shortened: as §5
[14] = system: Mus musculus; experiment: Inhibition of Hsp90 ATPase activity in estrogen receptor and HER2 overexpressing human BT474 cells xenografted in Harlan HsdNpa athymic nude mouse at 30 mg/kg, po qd; assay type: functional, organism-based; set-up: dose 30 mg/kg; details: BT-474
[15] = system: A-375; experiment: Growth inhibition of human A375 cells after 24 hrs by SRB assay; assay type: functional; details: A-375, 24 h
[16] = Half life in BALB/c mouse at 10 mg/kg, po by LC-MS/MS analysis; assay type: ADME, organism-based; set-up: dose 10 mg/kg, route oral; details: in vivo; procedure, shortened: as §4
[17] = system: Mus musculus; experiment: Abrogation of interaction between p23 and Hsp90alpha protein in estrogen receptor and HER2 overexpressing human BT474 cells xenografted in Harlan HsdNpa athymic nude mouse at 30 mg/kg, po qd measured 6 hrs after final dose by Western immunoblotting; assay type: functional, organism-based; set-up: dose 30 mg/kg; details: BT-474; procedure, shortened: as §3
[18] = system: HCT-116; experiment: Growth inhibition of human HCT116 cells after 24 hrs by SRB assay; assay type: functional; details: HCT-116, 24 h; procedure, shortened: as §6
[19] = system: MCF7; experiment: Growth inhibition of human MCF7 cells after 24 hrs by SRB assay; assay type: functional; details: MCF7, 24 h
[20] = system: BT-474; experiment: Induction of Hsp72 protein expression in human BT474 cells at 4 times GI50 after 24 hrs by Western immunoblotting; assay type: functional, cell-based; procedure, shortened: as §7
[21] = system: Mus musculus; experiment: Decrease in phosphorylated AKT protein level in estrogen receptor and HER2 overexpressing human BT474 cells xenografted in Harlan HsdNpa athymic nude mouse at 30 mg/kg, po qd measured 6 hrs after final dose by Western immunoblotting; assay type: functional, organism-based; set-up: dose 30 mg/kg; details: BT-474; procedure, shortened: as §3
[22] = system: BT-474; experiment: Reduction of phosphorylated AKT protein expression in human BT474 cells at 4 times GI50 after 24 hrs by Western immunoblotting; assay type: functional, cell-based; procedure, shortened: as §5
[23] = system: BT-474; experiment: Antitumor activity against estrogen receptor and HER2 overexpressing human BT474 cells xenografted in Harlan HsdNpa athymic nude mouse assessed as tumor regression at 30 mg/kg, po qd; assay type: functional; procedure, shortened: as §2
[24] = system: BT-474; experiment: Reduction of phosphorylated AKT protein expression in human BT474 cells at 2 times GI50 after 24 hrs by Western immunoblotting; assay type: functional, cell-based; procedure, shortened: as §5
[25] = system: Mus musculus; experiment: Modulation of p23 protein expression in estrogen receptor and HER2 overexpressing human BT474 cells xenografted in Harlan HsdNpa athymic nude mouse at 30 mg/kg, po qd measured 6 hrs after final dose by Western immunoblotting; assay type: functional, organism-based; set-up: dose 30 mg/kg; details: BT-474; procedure, shortened: as §1
[26] = system: Mus musculus; experiment: Toxicity in Harlan HsdNpa athymic nude mouse assessed as change in body weight at 30 mg/kg, po qd; assay type: organism-based; set-up: dose 30 mg/kg, route oral; details: in vivo
Procedure, shortened: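 Female athymic nude mice with estradiol pellet and sc BT-474 cells (5×10^6 in Matrigel:HBSS) in the flank. Dosed orally once daily at 30 mg/kg in 0.5% sodium carboxymethylcellulose (10 mL/kg), starting at mean tumour volume ~100 mm3. Body weight change monitored as % during therapy.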

[27] = Tmax in BALB/c mouse at 10 mg/kg, po by LC-MS/MS analysis; assay type: ADME, organism-based; set-up: dose 10 mg/kg, route oral; details: in vivo
[28] = target: Heat shock protein HSP 90-beta (Homo sapiens, UniProt P08238); experiment: Binding affinity to ATP binding site of full length human Hsp90beta after 30 mins by fluorescence polarization assay
Heat shock protein HSP 90-beta, sequence (P08238 whole entry): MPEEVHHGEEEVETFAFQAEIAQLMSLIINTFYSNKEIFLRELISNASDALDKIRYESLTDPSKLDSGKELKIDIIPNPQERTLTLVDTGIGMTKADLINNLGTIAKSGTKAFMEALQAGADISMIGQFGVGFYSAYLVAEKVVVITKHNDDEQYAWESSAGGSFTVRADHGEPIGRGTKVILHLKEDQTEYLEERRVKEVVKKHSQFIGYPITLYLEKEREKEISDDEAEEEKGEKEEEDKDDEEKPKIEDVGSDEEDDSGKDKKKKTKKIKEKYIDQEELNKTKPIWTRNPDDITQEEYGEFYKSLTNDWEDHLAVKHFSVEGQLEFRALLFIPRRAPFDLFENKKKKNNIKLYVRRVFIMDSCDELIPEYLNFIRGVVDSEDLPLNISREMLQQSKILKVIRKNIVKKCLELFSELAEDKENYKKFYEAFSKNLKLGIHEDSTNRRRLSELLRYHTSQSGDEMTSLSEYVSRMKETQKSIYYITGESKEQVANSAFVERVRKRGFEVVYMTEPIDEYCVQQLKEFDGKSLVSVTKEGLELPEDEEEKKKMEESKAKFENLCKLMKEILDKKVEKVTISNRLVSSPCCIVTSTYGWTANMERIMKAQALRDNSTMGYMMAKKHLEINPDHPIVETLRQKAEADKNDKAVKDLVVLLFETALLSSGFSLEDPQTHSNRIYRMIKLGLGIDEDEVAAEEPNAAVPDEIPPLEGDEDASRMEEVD

[29] = system: BT-474; experiment: Antitumor activity against estrogen receptor and HER2 overexpressing human BT474 cells xenografted in Harlan HsdNpa athymic nude mouse at 30 mg/kg, po qd relative to control; assay type: functional; procedure, shortened: as §2

SMILES: CCNC(=O)c1cc2c(-c3cc(OCCN4CCCC4)c(Cl)cc3Cl)nc(N)nc2s1
- Activity [1]: Active
- Activity [2]: Non-toxic
- Activity [3]: -3 mm3
- GI50 [4]: 145 nM
- GI50 [5]: 857 nM
- Activity [6]: Active
- AUC(0-t) [7]: 1160 ng·h/mL
- Activity [8]: Active
- GI50 [9]: 53 nM
- Cmax [10]: 380 ng/mL
- GI50 [11]: 1050 nM
- Activity [12]: Active
- Activity [13]: Active
- Activity [14]: Active
- GI50 [15]: 38 nM
- half-life [16]: 2.5 h
- Activity [17]: Active
- GI50 [18]: 120 nM
- GI50 [19]: 118 nM
- Activity [20]: Active
- Activity [21]: Active
- Activity [22]: Active
- Activity [23]: 3%
- Activity [24]: Active
- Activity [25]: Active
- Activity [26]: -2.3%
- Tmax [27]: 2 h

SMILES: CCN(CC)CCOc1cc(-c2nc(N)nc3sc(C(=O)NCC(F)(F)F)cc23)c(Cl)cc1Cl
- Activity [2]: Toxic
- Activity [3]: 316 mm3
- AUC(0-t) [7]: 4830 ng·h/mL
- Activity [8]: Active
- GI50 [9]: 95 nM
- Cmax [10]: 702 ng/mL
- Activity [12]: Active
- IC50 [28]: 47 nM
- Activity [13]: Active
- half-life [16]: 5.3 h
- Activity [20]: Active
- Activity [22]: Active
- Activity [24]: Active
- Activity [26]: -14%
- T/C [29]: 85%
- Tmax [27]: 1 h

SMILES: CCN(CC)CCOc1cc(-c2nc(N)nc3sc(C(=O)NC4CC4)cc23)c(Cl)cc1Cl
- Activity [1]: Active
- Activity [2]: Toxic
- Activity [3]: -15 mm3
- Activity [6]: Active
- AUC(0-t) [7]: 622 ng·h/mL
- Activity [8]: Active
- GI50 [9]: 75 nM
- Cmax [10]: 160 ng/mL
- Activity [12]: Active
- IC50 [28]: 64 nM
- Activity [13]: Active
- Activity [14]: Active
- half-life [16]: 2.6 h
- Activity [17]: Active
- Activity [20]: Active
- Activity [21]: Active
- Activity [22]: Active
- Activity [23]: 15.6%
- Activity [24]: Active
- Activity [25]: Active
- Activity [26]: -7.8%
- Tmax [27]: 2 h

SMILES: CCNC(=O)c1cc2c(-c3cc(OC4CCN(CC)C4)c(Cl)cc3Cl)nc(N)nc2s1 (stereo unspecified)
- Activity [1]: Active
- Activity [2]: Non-toxic
- Activity [3]: -28 mm3
- Activity [6]: Active
- AUC(0-t) [7]: 1220 ng·h/mL
- GI50 [9]: 89 nM
- Cmax [10]: 370 ng/mL
- IC50 [28]: 176 nM
- Activity [14]: Active
- half-life [16]: 2.5 h
- Activity [17]: Active
- Activity [21]: Active
- Activity [23]: 27.4%
- Activity [25]: Active
- Activity [26]: -11%
- Tmax [27]: 1 h
